High-throughput results deposited in PubChem BioAssay by several laboratories.
KCNQ1 pot: human KCNQ1 channel potentiation or activation; 0.35% of 310,000 active; CHO-K1 KCNQ1, thallium flux FluxOR fluorescence; stronger effect = higher value; B-score at 10 µM; P51787;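 active = fluorescence ratio B-score, a plate-corrected score, at least three library SD, with initial intensity B-score within 5 SD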
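System: CHO-K1 cells stably expressing KCNQ1 / Medium: assay buffer for compound exposure, DMSO matched across wells / Reagent: thallium- and potassium-containing depolarizing buffer / Compound: one concentration, matched DMSO / Incubation: 20 min compound pretreatment at room temperature / Measured by: kinetic FluxOR fluorescence, 10 s baseline plus 110 s post-stimulus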
KCNQ1 block: inhibitors of human KCNQ1 potassium channel | CHO-K1 KCNQ1, FluxOR thallium flux fluorescence; stronger effect = higher value | B-score at 10 µM | 1.3% of 310,000 active;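 active = compounds whose thallium flux B-score, printed positive for inhibition, exceeds three library SD while starting fluorescence stays within three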;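 note: channel opened by potassium depolarization with thallium stimulus after 20 min compound exposure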
KCC2 mod: KCC2 (human) Cl- transport modulation; Q9H2X9; KCC2 cells, thallium flux FluoZin-2 fluorescence; B-score of Tl+ flux slope (higher = more flux/activation; lower = inhibition) at 10 µM; 2.2% of 190,000 active; AID 1456;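 active = thallium flux slope and its plate-corrected score both differing from the plate sample mean at a set confidence after two filtering rounds, in either direction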;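 note: slope of fluorescence scaled to starting intensity during 10 to 20 s after thallium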
KCNK3 inh: human KCNK3 channel inhibition, primary screen; CHO-KCNK3 thallium flux, FluxOR fluorescence; stronger effect = lower value; 0.84% of 340,000 active; O14649; B-score at 10 µM;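 active = B-score under library mean minus 4 SD, starting fluorescence ratio at most library mean plus 5 SD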;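 note: more negative B-score means stronger inhibition of thallium flux through KCNK3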
hERG protect: shields human hERG channel from block by proarrhythmic agents | CHO-hERG, FluxOR thallium flux, dofetilide IC70 present | Q12809 | activation (rescue from dofetilide block), less the hit threshold, % at 10 µM | 0.51% of 310,000 active | AID 1511;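 active = activation above the mean of controls blocked by dofetilide plus 5 SD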;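 note: thallium influx through hERG after potassium depolarization seen as dye fluorescence rise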
KCNK9 block: inhibitors of human KCNK9 two-pore domain potassium channel. Q9NPC2. HEK293 KCNK9, FluxOR thallium flux fluorescence; stronger effect = lower value. B-score at 10 µM. 1.2% of 310,000 active. AID 488922;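 active = ratio B-score over 3 SD below the library mean, with starting fluorescence within 5 SD of its mean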;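 note: negative B-score means less thallium flux so channel inhibition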
Target sequence (Q9NPC2 whole entry, looked up, the tested form may be a part): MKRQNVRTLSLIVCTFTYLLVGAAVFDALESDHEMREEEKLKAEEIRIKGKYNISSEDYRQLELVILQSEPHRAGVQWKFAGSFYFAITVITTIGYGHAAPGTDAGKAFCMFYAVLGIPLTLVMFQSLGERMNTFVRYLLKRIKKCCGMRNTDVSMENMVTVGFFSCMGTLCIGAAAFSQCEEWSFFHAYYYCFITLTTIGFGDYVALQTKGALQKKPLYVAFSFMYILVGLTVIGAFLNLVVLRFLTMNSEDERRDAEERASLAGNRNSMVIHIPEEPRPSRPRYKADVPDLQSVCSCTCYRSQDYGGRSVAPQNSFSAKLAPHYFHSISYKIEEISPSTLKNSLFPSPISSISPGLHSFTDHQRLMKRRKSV
KCNK3 inh conf: confirmation of human KCNK3 two-pore domain potassium channel inhibitors | ratio percent of control, % at 10 µM | shares compounds with KCNK3 inh | CHO-KCNK3 thallium flux, FluxOR fluorescence; 0% buffer, 100% carvedilol maximal block | 99% of 2,400 active;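 active = ratio percent of control, averaged over triplicates, above buffer control mean plus 5 SD, cut at about 64% in these data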;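 note: ratio is the fluorescence rise from min to max over baseline after thallium stimulus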
KCNK3 noninduced: KCNK3 inhibitor counter-screen hit in non-induced cells; thallium flux ratio (lower = more inhibition) at 10 µM; AID 651747; non-induced KCNK3 parental cells, FluxOR thallium flux; stronger effect = lower value; 40% of 2,400 active; shares compounds with KCNK3 inh;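 active = thallium flux ratio, averaged over three wells, more than 5 SD below the buffer control mean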;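 note: host cells are CHO cells without KCNK3 induction; ratio is peak minus trough fluorescence over baseline then normalized to buffer controls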
* marks the source's active call; other numbers are inactive results; i = inactive; · = no result shown. Shown are actives, neighbours in structure and some others; about 4.1% of the full set was active somewhere.

SMILES	KCNQ1 pot	KCNQ1 block	KCC2 mod	KCNK3 inh	hERG protect	KCNK9 block	KCNK3 inh conf	KCNK3 noninduced
CCC1CCCCN1S(=O)(=O)c1ccc(NC(=O)c2nc(S(C)(=O)=O)ncc2Cl)cc1 (centres undefined)	i	i	·	-11*	-29	i	114*	0.14*
O=C(Nc1ccccc1)c1sccc1Oc1ccc([N+](=O)[O-])cc1F	i	i	·	-9*	-9	i	113*	i
CCOC(=O)c1cc2ccc3ccccc3c2s1	i	i	-0.47	-9.8*	-2	i	99*	i
COc1ccc(C)cc1-n1c(SCC(=O)Nc2cc(C)on2)nc2sc(C)c(C)c2c1=O	i	i	1.8	-11*	-8	i	128*	i
O=[N+]([O-])c1cccc(C2NCC(c3ccccc3Cl)c3c2[nH]c2ccccc32)c1 (centres undefined)	i	7*	·	-9.5*	-14	-8.1*	125*	0.14*
Cc1cc(C)c(C(=O)CN2C(=O)C(=O)N(C3CCCC3)C2=O)cc1C	·	·	·	i	·	·	·	·
COCCCNc1nc(-c2ccc(Cl)cc2)nc2ccccc12	i	i	·	i	-10	i	·	·
Cc1ccc(NC(=O)c2ncn(CCCN[C@H](C)c3cccc4ccccc34)n2)cc1C	·	·	·	i	·	·	·	·
CC(C)[C@H](NC(=O)c1ccccc1F)C(=O)NC1CCCCCCC1	·	·	·	i	·	·	·	·
Cc1ccccc1C1=C/C(=C(\SS/C(C(=O)c2ccc(OCC(=O)O)c(Cl)c2Cl)=C2\C=C(c3ccccc3C)SS2)C(=O)c2ccc(OCC(=O)O)c(Cl)c2Cl)SS1	·	·	·	i	·	·	·	·
COC(=O)C1=C(C(=O)OC)[C@@H]2N(C)c3ccccc3[C@@]23C[C@@H](C(=O)OC)N(C(=O)c2cccs2)C3=N1	i	i	-0.85	i	-10	i	·	·
CCc1ccc2[nH]c(=O)c(CN(Cc3ccc4c(c3)OCO4)Cc3nnnn3C3CCCC3)cc2c1	i	i	1.6	-8.7*	-4	i	128*	0.13*
CCc1cc(C(=O)OC)c(NC(=O)CN2CCN(C(=O)c3ccco3)CC2)s1	i	i	·	i	-2	i	·	·
COC(=O)C1=NN(C(=O)c2ccccc2)C(O)(c2ccc([N+](=O)[O-])cc2)C1 (centres undefined)	i	i	·	i	-7	i	·	·
O=C(N/N=C/c1cc(Cl)c(O)c(Cl)c1)c1cc2c(ccc3ccccc32)o1	i	12*	·	-11*	-28	i	101*	0.15*
COc1ccc(-c2cc(C(=O)Nc3sc4c(c3C#N)CCCC4)c3ccccc3n2)cc1	·	·	0.15	i	·	·	·	·
CCc1c(C)nc2cc(-c3ccc(OC)c(OC)c3)nn2c1N1CCC(C)CC1	i	i	0.91	-8.9*	-16	i	104*	i
O=[N+]([O-])c1ccc(C2CCCC/C2=N/OCc2ccccc2F)c([N+](=O)[O-])c1 (centres undefined)	i	12*	-1.3	-8.7*	-19	i	121*	i
CCn1c(C(=O)N2CCc3ccccc3C2)cc2oc3ccccc3c21	i	7*	-0.016	-9.1*	-10	i	120*	0.15*
O=C(CCOc1cccc(Br)c1)Nc1ccc(F)c(S(=O)(=O)N2CCOCC2)c1	·	·	·	-12*	·	·	97*	i
COc1ccc(/C=C/C(=O)OCc2cccc([N+](=O)[O-])c2)cc1	i	i	-1.8	-9.6*	-24	i	95*	0.14*
S=c1[nH]nc(C2CCCCC2)n1/N=C/c1cccc(Cl)c1Cl	i	i	·	i	-2	i	·	·
COc1cccc(C(=O)OCC(=O)c2ccc(Br)s2)c1	i	i	·	-9.3*	-13	i	97*	i
N#CCC(=O)Nc1ccc(C(=O)OCC(=O)N=c2sccn2Cc2ccccc2Cl)cc1	i	i	·	-11*	-16	i	92*	i
